Results pooled from the literature.
Each line is one published result; the experiments were not run side by side.

SMILES | test system | conditions | Tmax [h]
CS(=O)(=O)CCC#N | human, plasma | oral, 300 mg, multiple doses, once daily | 1
FC(F)(F)c1ccc(CNc2ccc(Cc3c[nH]c4ncc(Cl)cc34)cn2)cn1 | human, plasma | oral, 600 mg, single dose, healthy volunteers | 2.5
C=CC(=O)N(C)CCOc1c(N)ncnc1-c1cc(F)cc(NC(=O)c2ccc(C3CC3)cc2F)c1C | human, blood | oral, 1.5 mg, single dose, healthy volunteers | 0.5
COc1ccc([C@@H]2CN(C(=O)[C@@H](O)CO)C[C@@]2(C)[C@@H](C)O)cc1OC1CN(c2ccc(C)cn2)C1 | human, plasma | oral, 0.1 mg, single dose, healthy volunteers | 1
CCc1nc2c(C)cc(N3CCN(CC(=O)N4CC(O)C4)CC3)cn2c1N(C)c1nc(-c2ccc(F)cc2)c(C#N)s1 | human, plasma | oral, 20 mg, fed, healthy volunteers | 1
CCO[C@H]1CCN(Cc2c(OC)cc(C)c3[nH]ccc23)[C@H](c2ccc(C(=O)O)cc2)C1 | human, plasma | oral, 100 mg, multiple doses, twice daily, patients | 1.53
Cn1cc(-c2ccc(S(=O)(=O)[C@@H]3C[C@@H](C(=O)NC4(C#N)CC4)N(C(=O)C4(C(F)(F)F)CC4)C3)c(C(F)(F)F)c2)cn1 | human, plasma | oral, 300 mg, single dose, fasted, healthy volunteers | 3.5
C[C@@]1(c2cc(NC(=O)c3ccc(C#N)cn3)ccc2F)C=CSC(N)=N1 | human, plasma | oral, 150 mg, single dose | 1.5
Cc1nc(-c2cn3c(n2)-c2ccc(-c4cnn(C(C)(C)C(N)=O)c4)cc2OCC3)n(C(C)C)n1 | human, plasma | oral, 6 mg, patients | 2.05
CC(C)(Sc1ccncc1-c1ccc(C#N)c2ccccc12)C(=O)O | male human, plasma | oral, 10 mg, multiple doses, once daily | 1
CC(C)[C@](O)(c1ccc2cc(OC(F)F)c(OC(F)F)cc2c1)c1c[nH]nn1 | female human, plasma | oral, 750 mg, single dose | 3
C/C(=C\c1csc(C)n1)[C@@H]1C[C@@H]2O[C@]2(C)CCC[C@H](C)[C@H](O)[C@@H](C)C(=O)C(C)(C)[C@@H](O)CC(=O)N1 | human, plasma | intravenous, 20 mg/m², patients | 1
C[C@@H](Nc1cc(F)cc(F)c1)c1cc(C(=O)N(C)C)cc2c(=O)cc(N3CCOCC3)oc12 | human, plasma | oral, 240 mg, patients | 2
COc1cc(N2CCC(N3CCN(C)CC3)CC2)ccc1Nc1ncnc(Nc2ccccc2S(=O)(=O)C(C)C)n1 | human, plasma | oral, 125 mg, multiple doses, patients | 2.97
C#C[C@]1(COP(=O)(O)OP(=O)(O)OP(=O)(O)O)O[C@@H](n2cnc3c(N)nc(F)nc32)C[C@@H]1O | human, plasma | oral, 30 mg, single dose | 24
c1cnc2ccc(Nc3nc(NC4CC4)c4nc[nH]c4n3)cc2c1 | human, plasma | oral, 400 mg/m², patients | 6.5
Cc1nc(NC(=O)N2CCC[C@H]2C(N)=O)sc1-c1ccnc(C(C)(C)C(F)(F)F)c1 | human, plasma | oral, 270 mg, patients | 2.02
CC(C)(O)c1ccccc1-c1ccc2[nH]c(/C=C/c3ccc(C(F)(F)F)cc3)nc2c1 | male human, plasma | oral, 2 mg, single dose, fasted | 3.94
CC(C)n1cc(C#N)c2cc(-n3cc(C(=O)O)cn3)ccc21 | human, plasma | oral, 50 mg, single dose, fasted, healthy volunteers | 3
